# RanGTP-Impb inh – inhibitors of RanGTP-importin-beta interaction, primary screen, biochemical, FRET, CFP-Ran, YFP-importin-beta, homogeneous; cell-free CFP-Ran/YFP-importin-beta FRET ratio; inhibition, % (concentration not given with the values); 300,000 tested, 1.1% active;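 active = more than half of the replicate wells show a fall in the fluorescence ratio signal beyond about 16%, limit read from the data, passing the limit was not always enough; inconclusive = exactly half of the replicate wells pass the set limit; inactive = fewer than half of replicates pass the limit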;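 also: 0% = DMSO wells and 100% = Ran loaded with GDP instead of GTP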
# Hck-Nef inh – blocks Nef-activated human Hck kinase. AID 463187. inhibition, % at 20 µM. 220,000 tested, 0.68% active. P08631. Recombinant Hck-YEEI plus Nef, Z-Lyte FRET kinase assay;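 active = Hck-Nef kinase inhibition above about 50%, limit read from the data; inactive = inhibition below that limit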;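 also: 0% = DMSO with Hck plus Nef and 100% = Hck alone without Nef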
# Runt-SMMHC FRET – Runt domain-CBFb-SMMHC interaction inhibition. Q01196+Q13951. Cerulean-Runt/Venus-CBFb-SMMHC FRET ratio 530/480, 1 h. inhibition, % at 20 µM. 220,000 tested, 0.74% active. AID 1434;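 active = mean inhibition across duplicate retests at 20 µM reaching about 50%, limit read from the data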;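 also: 0% = DMSO wells and 100% = wells with excess untagged CBFb-SMMHC; inhibitors lower the FRET ratio by blocking Runt binding to CBFb-SMMHC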
# Target sequence (Q01196 whole entry, looked up, the tested form may be a part): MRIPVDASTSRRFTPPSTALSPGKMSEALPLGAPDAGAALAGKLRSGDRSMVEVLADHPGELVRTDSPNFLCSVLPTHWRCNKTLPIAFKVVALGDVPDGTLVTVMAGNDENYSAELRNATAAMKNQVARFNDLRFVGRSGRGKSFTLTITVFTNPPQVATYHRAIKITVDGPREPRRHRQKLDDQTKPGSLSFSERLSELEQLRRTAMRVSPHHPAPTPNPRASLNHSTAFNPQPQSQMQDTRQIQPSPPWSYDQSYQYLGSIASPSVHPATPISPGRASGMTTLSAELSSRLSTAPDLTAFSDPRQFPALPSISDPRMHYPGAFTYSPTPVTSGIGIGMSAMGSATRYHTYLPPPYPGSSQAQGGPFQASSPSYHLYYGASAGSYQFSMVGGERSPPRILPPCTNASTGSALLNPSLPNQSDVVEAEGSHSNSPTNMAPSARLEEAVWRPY
# Target sequence (Q13951 whole entry, looked up, the tested form may be a part): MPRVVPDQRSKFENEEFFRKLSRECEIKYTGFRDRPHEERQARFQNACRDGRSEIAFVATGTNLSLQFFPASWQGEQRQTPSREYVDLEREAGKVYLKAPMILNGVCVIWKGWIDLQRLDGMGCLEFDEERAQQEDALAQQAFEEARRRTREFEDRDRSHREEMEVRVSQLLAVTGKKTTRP
# Runt-CBFb FRET – inhibitors of human RUNX1 Runt domain binding to CBFb. AID 1496. Q01196+Q13951. 220,000 tested, 0.46% active. inhibition, % at 20 µM. Cerulean-Runt/Venus-CBFb FRET ratio 530/480, 1 h;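 active = inhibition over about 50% at 20 µM in the single-dose screen, limit read from the data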;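 also: 0% = DMSO wells and 100% = excess unlabeled CBFb competitor control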
#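 Measured by: fluorescence energy transfer, 422 nm excitation, 530/480 nm emission; Assay system: Cerulean-Runt domain; Medium: Tris pH 7.5 buffer with BSA; Measure: loss of energy transfer signal; Controls: 5 µM unlabeled CBFb as full-inhibition high control; Incubation: protein complex preformed 1 h, compound exposure 1 h, room temperature, dark.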
# CaV13 ICDI inh – Primary screen for inhibitors of IQ motif and Ca2+-dependent inactivation inhibitor domain binding in CACNA1D, Förster resonance energy transfer in living cells, …. HEK cells, CFP/YFP FRET ICDI-IQ, plate reader, 10 min; percent FRET-ratio fall versus neutral wells. inhibition, % at 12.3 µM. 340,000 tested, 0.098% active;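 active = mean replicate inhibition of at least 30% and at least 1% of replicates passing that level; inconclusive = only one of the two criteria is met; inactive = neither criterion is met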;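 also: 0% = median of the neutral control wells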
# Hck-Nef confirm – Hck-Nef kinase inhibition, confirmation. shares compounds with Hck-Nef inh. Recombinant Hck-YEEI:Nef, Z-Lyte FRET kinase assay. calls only at 10 µM. 1,300 tested, 28% active;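 active = average inhibition of at least 50%, with Z-scores no higher than 3 in both the phospho-tyrosine peptide and fluorescence counterscreens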
# * = called active by the depositor; i = inactive; ? = inconclusive; . = no result given; + = active, no number. In the library only some 1.5% were active in any assay of this set; here they are far more common.
SMILES,RanGTP-Impb inh,Hck-Nef inh,Runt-SMMHC FRET,Runt-CBFb FRET,CaV13 ICDI inh,Hck-Nef confirm
COc1cc(/C=C/[N+](=O)[O-])ccc1OCc1cccc(C(=O)O)c1,1,62*,16,17,.,i
O=C(N/N=C\c1coc2ccccc2c1=O)c1ccco1,0,83*,2,-1,-5,+
O=C(N/N=C/c1ccncc1)c1ccc(NC(=O)c2ccc(Cl)cc2)cc1,.,58*,-7,-3,0,i
Cc1ccc(NC(=O)CN2C(=O)S/C(=C\c3cc(C)n(-c4ccc(C(=O)O)cc4)c3C)C2=O)cc1,5,7,5,6,-5,.
O=c1cc(-c2ccccc2)nc2c(-c3ccccc3)c(C(F)(F)F)[nH]n12,2,57*,2,2,-6,i
Cc1ccc(C(=O)Nc2cccc(C(=O)N/N=C/c3ccc(F)cc3)c2)cc1,0,.,.,.,-3,.
COc1ccc(S(=O)(=O)NCC(=O)N(CC(=O)NCc2ccco2)Cc2ccccc2)cc1,-1,.,.,.,-4,.
CC(C)c1ccc(C2(C)NC(=O)N(CC(=O)NC3CCCC(C)C3C)C2=O)cc1 (stereo unspecified),.,.,.,.,-2,.
CCOC(=O)Cn1c(=O)cnc2ccccc21,1,1,-2,-1,-4,.
COc1ccc(C2CC(c3ccccc3)=NN2c2ccc(S(N)(=O)=O)cc2)cc1OC (stereo unspecified),-2,74*,24,2,-5,i
COc1ccc(NC(=O)CSc2ccccc2)cn1,-3,21,-2,0,14,.
COC(=O)C1=CN(Cc2ccc(OC)c(OC)c2)C=C(C(=O)OC)C1c1ccc(O)cc1,?,.,.,.,-1,.
COc1ccccc1N1C(=O)CC(Nc2ccc(N3CCOCC3)cc2)C1=O (stereo unspecified),-1,6,8,16,-4,.
CCCCN(C)C(=O)C1CCC(CNS(=O)(=O)c2ccc3c(c2)CC(C)N3C(=O)C2CC2)CC1 (stereo unspecified),1,.,.,.,-7,.
CCc1ccc2c(c1)C(=O)C(=O)N2CC(=O)Nc1ccc(NC(=O)c2ccccn2)cc1,-4,77*,-7,-7,-5,+
Cc1ccc(-n2nc3c(c2NC(=O)CC(C)C)CS(=O)(=O)C3)c(C)c1,-4,.,.,.,-3,.
Cc1c(C(=O)NCc2ccccc2)oc2ccc(S(=O)(=O)N3CCC4(CC3)OCCO4)cc12,-3,-2,0,-3,-4,.
CCOC(=O)C1CCCN(C(=O)Cn2nc(C)n3nc(-c4ccccc4)cc3c2=O)C1 (stereo unspecified),1,.,.,.,-15,.
CCN(CC)CCN1C(=O)C(O)=C(C(=O)c2ccc(C)o2)C1c1ccccn1 (stereo unspecified),29*,6,.,.,.,.
COc1ccc(/C=C(\C#N)C(=O)Nc2ccc3[nH]c(=O)[nH]c3c2)cc1,2,71*,-5,-3,-4,i
Cc1sc2ncnc(SCC(=O)Nc3nc(-c4ccc(F)c(F)c4)cs3)c2c1C,4,117*,-6,1,-5,i
COc1cc2nc(Cl)nc(N3CCOCC3)c2cc1OC,?,69*,2,.,-2,i
CC1CC2(CCCC2)N(C(=O)c2ccccc2)Cc2ccccc21 (stereo unspecified),7,6,-4,-3,-3,.
Cc1c(NS(=O)(=O)c2cc(C(=O)OCC(=O)c3ccccc3F)ccc2Cl)c(=O)n(-c2ccccc2)n1C,.,.,.,.,-3,.
O=C(Cn1nc(-c2ccc3c(c2)OCCO3)ccc1=O)Nc1ccc(-n2cnnn2)cc1,1,52*,-10,-1,-5,i
SMILES,RanGTP-Impb inh,Hck-Nef inh,Runt-SMMHC FRET,Runt-CBFb FRET,CaV13 ICDI inh,Hck-Nef confirm
Cc1ccc(OCC(=O)N/N=C/c2cn(C)c3ccccc23)cc1,-1,11,-10,-2,-21,.
COc1ccccc1C(=O)Oc1cc(N)n(S(=O)(=O)c2ccc(C)cc2)n1,1,94*,-8,-1,-4,+
CC1(C)Cc2c(sc3ncn(N)c(=N)c23)CO1,0,-1,4,0,.,.
CCOc1ccc(N2C(=O)CC(N3CCOCC3)C2=O)cc1 (stereo unspecified),-3,-2,-7,0,-7,.
CN1C(=O)CC(=O)N(C)c2cc(S(=O)(=O)N(C)Cc3ccccc3)ccc21,1,.,.,.,-15,.
Cc1ccc(NC(=O)CN2C(=O)S/C(=C\c3cccn3-c3cccc(C(=O)O)c3)C2=O)c(C)c1,8,78*,-15,-6,.,+
CCOC(=O)/C(C#N)=C1/SC(CCO)C(=O)N1c1ccccc1 (stereo unspecified),-1,54*,0,.,.,i
CC(=O)c1c(C)[nH]c(C(=O)CSc2nnc(-c3ccco3)n2Cc2ccccc2)c1C,8,0,4,0,-6,.
Cn1cc(C(c2ccccc2OCC(=O)O)c2cn(C)c3ccccc23)c2ccccc21,0,.,.,.,45*,.
CCN(CC)c1ccc(-c2nnc(SCC(=O)Nc3ccccc3C#N)n2-c2ccccc2)cc1,9,66*,-2,-4,.,+
O=C(CN(Cc1cccs1)C(=O)CNS(=O)(=O)c1ccc(Cl)cc1)NCC1CCCO1 (stereo unspecified),6,53*,-6,2,-7,i
c1ccc(-c2oc3ncnc(NCCN4CCOCC4)c3c2-c2ccccc2)cc1,3,83*,-2,-1,-9,+
CCCCN(C(=O)Cn1ncc(Cl)c(Cl)c1=O)c1c(N)n(CC(C)C)c(=O)[nH]c1=O,2,66*,6,2,.,+
CCn1nc(NC(=O)COC)c2cc3cccc(C)c3nc21,44*,.,.,.,0,.
CCCCNC(=O)c1cc2c(=O)n3cccc(C)c3nc2n(Cc2ccncc2)c1=N,188*,67*,70*,20,10,i
CC(C)N1CCc2c(sc(NC(=O)c3ccc(S(=O)(=O)N4CCOCC4)cc3)c2C(N)=O)C1,49*,-4,2,-5,-8,.
CCN1C(=O)C2(C(C#N)=C(N)Oc3n[nH]c(-c4ccc(Cl)cc4)c32)c2ccccc21 (stereo unspecified),1,-2,3,1,-6,.
O=C(O)C1CSC(c2coc3ccccc3c2=O)N1 (stereo unspecified),?,91*,13,5,-3,+
NC(=O)C1CCN(C(=O)C(Cc2ccccc2)NC(=O)c2ccccc2)CC1 (stereo unspecified),.,.,.,.,-6,.
CCc1nn2c(=O)c(S(=O)(=O)Nc3ccc(C(C)C)cc3)c(C)nc2s1,.,.,.,.,-5,.
Cc1ccc(NC(=O)COc2ccc(/C=C3/SC(=Nc4ccccc4)N(Cc4cccnc4)C3=O)cc2)cc1,0,90*,-26,-9,.,+
CCCCCCCCCCCCCCCCn1cc[n+](CC(C)=O)c1,.,63*,2,-4,.,i

# Source: PubChem (several laboratories)
